Test results published in ChEMBL document CHEMBL4513216, “Probing the Open Global Health Chemical Diversity Library for Multistage-Active Starting Points for Next-Generation Antimalarials” (ACS Infect Dis, 2020).

Assay: Toxicity liver stage against HepG2, at 10uM
Type: cell-based
Design: test concentration 10 uM, cell line HepG2-A16-CD81EGFP
Settings: human, HepG2-A16-CD81EGFP cells; read-out: INHIBITION
Method in brief: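 Uninfected HepG2-A16-CD81EGFP cells, 3 × 10^3 per well, 1536-well, plated on prespotted compound at 10 μM final, parasite-free screening media added to match infected plates; puromycin 10 μM positive, DMSO 0.5% negative; run in parallel with 48 h PbLuc assay at 37 °C, 5% CO2; viability by CellTiter-Glo luminescence, normalized to controls.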

SMILES | cytotoxicity at 10 µM
Cc1cccc(NC(=O)CCNCc2c(C)nn(C)c2N(C)C)n1 | 7.82%
CS(=O)(=O)c1ccc(OCCNCc2ccc(F)cc2)cc1 | -8.86%
Cc1ccc(CCCC(=O)N2CCCC(CS(N)(=O)=O)C2)s1 (configuration not stated) | 17.9%
CN(C)C(=O)N1CCOCC2(CCN(c3ncccn3)C2)C1 (configuration not stated) | -9.17%
Cc1nc2ccccc2nc1CN1CCCC1Cn1cncn1 (configuration not stated) | -1.28%
COc1cc(OC)c(-n2nnc(C(=O)O)c2C)cc1Cl | -16.8%
CC(C)c1nnsc1CNC(=O)C1CCN(C(=O)C2CC2)CC1 | -0.439%
CCc1cnc(N2C[C@@H]3C[C@H](C(=O)N(C)C)[C@H](C2)O3)nc1 | -12.1%
CS(=O)(=O)CCC(=O)N1CCC2(CCCN(C3CCOCC3)C2=O)C1 (configuration not stated) | -7.64%
CN(CCCc1cc(-c2ccccc2)no1)S(C)(=O)=O | -14.4%
O=C(Nc1ncnc2c1CCC2)c1ccc2c(c1)OCO2 | 4.42%
Cn1cc(N2CCCC(Nc3ccc4c(c3)CCC(=O)N4)C2=O)cn1 (configuration not stated) | -1.56%
Cc1nc(CN2CCCC(c3cnccn3)C2)cs1 (configuration not stated) | -4.18%
O=C(Nc1ccc(-n2cccn2)cc1)N1CCC(O)C1 (configuration not stated) | 19.9%
Cc1nc(C)c(CNCc2nnc3n2CCCC3C(F)(F)F)s1 (configuration not stated) | 3.28%
O=C(c1ccco1)N1C[C@@H]2OCCN(CCN3CCCC3)[C@@H]2C1 | 1.54%
CCCc1nc(NCc2c(C)nn(CCC)c2C)c2cnn(C)c2n1 | 9.66%
CCOc1ccccc1C(=O)N1CCCC(c2nccn2CCOC)C1 (configuration not stated) | 1.1%
O=C(c1ccc(-n2cccn2)nc1)N1CCC(Nc2cccnn2)CC1 | -1.08%
CCC(=O)N1CCN(C(=O)Nc2ccc(Cl)cc2)[C@H]2CS(=O)(=O)C[C@H]21 | -43.9%
O=C(NCCNC1CCCC1)c1cccs1 | -0.579%
COCCN1CCC(CNC(=O)c2c[nH]c(=O)c(Cl)c2)CC1 | 9.05%
CCc1nc(C2CCCN2Cc2cnc(C)cn2)no1 (configuration not stated) | -14.6%

SMILES | cytotoxicity at 10 µM
C1CN(CC2CCOCC2)Cc2c(COCC3CC3)nnn2C1 | -130%
COc1ccc2nnc(CCCC(=O)NCc3ccccc3)n2n1 | -4.1%
CNc1ncc(-c2ccnn2C2CCN(C(C)=O)CC2)cn1 | 0.581%
CCCc1noc(CN(C)Cc2ccc3c(c2)OCO3)n1 | -11.1%
COc1ccc(C2SC(C)=Nc3c2c(=O)[nH]n3C2CCCCC2)cc1O (configuration not stated) | 1%
Cc1cc(C2CCCN(S(=O)(=O)N(C)C)C2)ccn1 (configuration not stated) | 21.4%
CN(Cc1cnn(C)c1)S(=O)(=O)N1CCCC1c1ccco1 (configuration not stated) | -5.78%
O=C(c1cccnc1N1CCOC(c2ccc(Cl)cc2)C1)N1CCCC1 (configuration not stated) | 7.21%
COc1cc(Oc2ncccc2C(F)(F)F)ccc1CN1CCCC1 | 38.8%
CC(=O)N1CC(=O)N(c2cnn(C)c2)CC12CCN(Cc1cccs1)C2 (configuration not stated) | 2.26%
c1cc(CN2CCc3c(CN4CCCC4)n[nH]c3C2)ccn1 | -10.5%
Cc1cnc(C)c(N2CCC3(CCCN(C4CCOCC4)C3=O)C2)n1 (configuration not stated) | -124%
CC(C)(C)NC(=O)CN1CCCN(Cc2cc(C#N)ccc2F)CC1 | -4.62%
COc1ccc(C2SCC(=O)Nc3n[nH]cc32)c(OC)c1OC (configuration not stated) | 4.68%
c1csc(CN2C[C@H](OCC3CC3)[C@H]3COC[C@H]32)n1 | 2.57%
O=c1[nH]c(=O)n(CC(O)c2ccccc2Cl)cc1Cl (configuration not stated) | 9.71%
Cc1noc([C@@H](C)NCc2cccc(Cl)c2)c1C(=O)O | -0.802%
CCOC1CC2(CCN(C(=O)COC)CC2)c2cc(C)ccc21 (configuration not stated) | -142%
CC(NC(=O)c1cc(C(C)C)[nH]n1)C(=O)Nc1ccccc1 (configuration not stated) | 10.8%
Cc1nc(N2CCCC2C(=O)NCc2ccsc2)nc2ccccc12 (configuration not stated) | 6.03%
Cc1ccc(C(=O)N2Cc3ccccc3OC3(CCOCC3)C2)cn1 | -25.8%
O=C(c1ccoc1)N1C[C@@H]2[C@@H](C1)OCC(=O)N2Cc1cccnc1 | 3.33%
CC(C)n1[nH]c(=O)c2c1NC(=O)CC2c1ccncc1 (configuration not stated) | -4.66%

SMILES | cytotoxicity at 10 µM
COc1ccc(Cl)cc1-n1nc(C2CCCC2)nc1Cn1cnnn1 | -15.5%
COCCN1C(=O)[C@@H]2CC[C@H]1CN(Cc1nnc(-c3ccccc3)o1)C2 | -4.94%
CCc1nc(CN(C)C2CCN(CC(=O)N(C)C)C2)no1 (configuration not stated) | -16.7%
O=C(O)c1cnc(-c2cccc3c2CCNC3)c(Cl)c1 | 8.97%
O=C(NCC1CC1)C1CN(C(=O)c2cccnc2)CC12CCOCC2 (configuration not stated) | 3.25%
c1cncc(C2=NOC3(CCN(Cc4c[nH]c5ccccc45)CC3)C2)c1 | 9.49%
CCOC(=O)NC1CCCN(c2cncc(Br)c2)C1 (configuration not stated) | -46.4%
CCCOCC1CCN(C(=O)c2cnc(-c3cccnc3)nc2O)C1 (configuration not stated) | -2.55%
N#Cc1ncn(CCS(=O)(=O)c2ccc(Br)cc2)n1 | -17.2%
Cc1cc(NC(=O)NCCOc2ccc(Cl)cn2)no1 | 9.08%
CCN(Cc1c(C)nn(C)c1C)C(=O)C1COc2ccccc2C1 (configuration not stated) | -0.91%
Cn1c(CN2CCCC(N3CCNC3=O)C2)cc(=O)n(C)c1=O (configuration not stated) | -5.6%
Cc1noc(C(C)N2CCN(CCc3ccncc3)CC2)n1 (configuration not stated) | 2.67%
Cc1noc(CNc2cc3c(cc2Cl)NC(=O)CO3)n1 | 3.07%
CCN(CC)c1nc2ccsc2c(=O)n1CCC(=O)NCc1ccco1 | 9.87%
Cc1cc(S(=O)(=O)N2CCOCC2C#N)ccc1F (configuration not stated) | 57.3%
Cc1ccc(-c2nnc(CN3CCOC(Cn4cccn4)C3)o2)cc1 (configuration not stated) | -8.06%
CCC(CNS(C)(=O)=O)Oc1ccccc1C (configuration not stated) | 17.3%
CCN(C)C(=O)C1(c2ccc(F)cc2F)CCC1 | -7.74%
Cn1ccnc1CN1CCC2(CC1)COCCN(c1ncccn1)C2 | 11.3%
CSc1nnc(CNC(=O)Nc2ccccc2F)n1C | 4.09%
c1ccc(C[C@H]2[C@H](N3CCOCC3)CCN2Cc2cccnc2)cc1 | -4.34%
OCCNc1nccc(-c2cn3nccc3nc2C2CCCCC2)n1 | -0.085%

SMILES | cytotoxicity at 10 µM
C=c1ccoc1=C1NN=C(CNCC2CCCN2c2cccnn2)O1 (configuration not stated) | -13.7%
Cc1cc(CN2CCN(C(=O)NC(C)c3cccnc3)CC2)no1 (configuration not stated) | -11.8%
O=S(=O)(Cc1ccc(F)c(Cl)c1)NCCOc1cccnc1 | -49.9%
O=C(NCC1(CO)CC1)c1ccccc1Cl | 5.47%
Cc1ccc(N2CCC(c3[nH]ncc3Cc3ccccc3)CC2)nn1 | -6.86%
CCCNc1ncc(CN2CCC3(CC2)CNC(=O)C3)cn1 | -7.07%
CCN(CC)c1nc(Nc2cccc(C(=O)O)c2)nc2ccccc12 | 12%
Cc1nc(N2CCC3(CCCN(CCO)C3=O)C2)c2sccc2n1 (configuration not stated) | -0.456%
Cc1nn(-c2ccccc2)c(C)c1CNC(=O)NC1CC1 | 7.59%
Cc1ccoc1C(=O)N1CCCC(CNS(C)(=O)=O)C1 (configuration not stated) | -23.4%
O=C(N1CCSCC1)C1(O)Cc2ccccc2C1 | 6.35%
Cc1c[nH]nc1C1CCCN1Cc1ccncc1 (configuration not stated) | 13.1%
O=C(CCn1cccn1)N1CCN(CC(F)F)CC1 | -5.11%
CC(C)NC(=O)CCNC(=O)c1cc(F)ccc1NS(C)(=O)=O | -4.24%
O=C(Cc1ccccc1)N1CC[C@H]2[C@@H]1CCC(=O)N2Cc1ccncc1 | 3.07%
O=C(c1ccccc1)N1CCO[C@@H]2CNC[C@@H]21 | -100%
Cc1ccc(NC(=O)[C@@H]2C[C@H](C(=O)O)CN(Cc3sccc3C)C2)cn1 | 11%
Cc1ncc2c(n1)C1(CCN(C(=O)C(C)C)CC1)OCC2 | 5.49%
CCc1ncc2c(n1)CN(Cc1nnc(Cc3ccccc3)o1)CC2 | -3.04%
CS(=O)(=O)N1CCCC(C(=O)N2CCOc3ccccc32)C1 (configuration not stated) | 0.421%
CCOc1ccc(NC2CCN(C(C)C)C2=O)cn1 (configuration not stated) | -17%
CCC(C)c1noc(C2CCN(C(=O)c3cccs3)CC2)n1 (configuration not stated) | -12.8%
COCC(=O)NCCn1ccc2c(OC)cccc21 | 3.07%

SMILES | cytotoxicity at 10 µM
COCCNC(=O)C1CCCN(c2ccc3nncn3n2)C1 (configuration not stated) | -0.302%
Cc1ccc(CCNC(=O)CC2COCCN2S(=O)(=O)N(C)C)o1 (configuration not stated) | 3.39%
CCCNC(=O)CCNC(=O)c1sc2ccc(F)cc2c1C | 3.33%
CC(C)(C)c1ccc2c(c1)CCN2C(=O)c1nc(=O)[nH][nH]1 | -3.74%
Cc1cnn(CC2CCCCN2Cc2cc(C)no2)c1 (configuration not stated) | -9.21%
COCC(=O)N1CCCC(c2csc(NC(C)=O)n2)C1 (configuration not stated) | -17.2%
O=C(CN1CCOC(Cn2cccn2)C1)NCc1ccco1 (configuration not stated) | -14.6%
Cc1noc(C2CCC3(CCN(C(=O)c4ccnnc4)CC3)O2)n1 (configuration not stated) | 6.69%
Cc1ccoc1C(=O)N1CCCC(c2cc(C(F)(F)F)[nH]n2)C1 (configuration not stated) | 2.4%
O=C(Cc1ccc(CO)cc1)N1CCN(CC2CC2)[C@@H]2CS(=O)(=O)C[C@@H]21 | -14.2%
Cc1ccccc1SCC(=O)Nn1cnnc1 | -43.1%
Cc1ccoc1C1=NNC(=CN2CCn3c(C)nnc3C2)O1 | -16.4%
Cc1cc(C(=O)N2CCN(c3ccncc3Cl)CC2)n(C)n1 | -9.1%
CSc1nccc(NCC2CNCCOC2)n1 (configuration not stated) | -5.13%
Cc1csc(C2(NCC(O)COc3ccc(F)cc3)CCC2)n1 (configuration not stated) | 14.9%
O=C(Cc1ccccc1)N1CCN(CC(O)c2ccc(F)cc2)CC1 (configuration not stated) | -13.8%
Cn1nc(COc2cccnc2)c2c1CCN(CC1CC1)C2 | -97.8%
c1cnc(N2CCN(C3CCC[C@@H]4CN(CC5CC5)C[C@H]34)CC2)nc1 (some centres not stated) | 8.97%
CC(C(=O)N1CCN(C(=O)c2ccc(F)cc2F)CC1)n1ccnc1 (configuration not stated) | 1.63%
Fc1ccc(Cc2cccc(C3CCN(C4CCOCC4)CC3)n2)cc1 | 4.3%
